# Results reported in ChEMBL document CHEMBL1629528 (J Med Chem, 2010).
# Active and inactive are the calls of the source. No cut-off for these calls is given here.
# Key:
# [1] = target: T1, 5-hydroxytryptamine receptor 1A (Homo sapiens, UniProt P08908); test: Displacement of [3H]WAY100635 from human recombinant 5-HT1A receptor expressed in CHO cells; format: cell-based
# T1 sequence (P08908 whole entry): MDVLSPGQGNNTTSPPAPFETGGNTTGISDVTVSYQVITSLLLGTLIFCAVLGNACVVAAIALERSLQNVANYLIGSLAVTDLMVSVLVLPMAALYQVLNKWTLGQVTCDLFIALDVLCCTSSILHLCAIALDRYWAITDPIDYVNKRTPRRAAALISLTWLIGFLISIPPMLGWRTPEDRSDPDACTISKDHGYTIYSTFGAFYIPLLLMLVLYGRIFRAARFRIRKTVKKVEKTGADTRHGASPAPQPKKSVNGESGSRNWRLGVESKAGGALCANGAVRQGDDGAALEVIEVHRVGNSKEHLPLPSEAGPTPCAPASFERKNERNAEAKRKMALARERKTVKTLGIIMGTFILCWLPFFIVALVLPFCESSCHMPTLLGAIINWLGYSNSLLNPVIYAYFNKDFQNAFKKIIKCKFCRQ
# [2] = target: T2, 5-hydroxytryptamine receptor 1B (Homo sapiens, UniProt P28222); test: Displacement of [3H]5-HT from human recombinant 5-HT1B receptor expressed in CHO cells; format: cell-based
# T2 sequence (P28222 whole entry): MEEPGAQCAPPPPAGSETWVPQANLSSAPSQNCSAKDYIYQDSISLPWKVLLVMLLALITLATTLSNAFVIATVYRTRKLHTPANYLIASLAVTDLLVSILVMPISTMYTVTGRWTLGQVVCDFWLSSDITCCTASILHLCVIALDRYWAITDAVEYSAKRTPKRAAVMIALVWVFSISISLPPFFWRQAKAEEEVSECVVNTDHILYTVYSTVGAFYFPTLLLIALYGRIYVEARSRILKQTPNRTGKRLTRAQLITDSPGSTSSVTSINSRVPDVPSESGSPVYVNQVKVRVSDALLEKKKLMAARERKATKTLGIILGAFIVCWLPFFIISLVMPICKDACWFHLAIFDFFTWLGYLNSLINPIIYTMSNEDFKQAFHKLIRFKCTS
# [3] = target: T3, 5-hydroxytryptamine receptor 1D (Homo sapiens, UniProt P28221); test: Displacement of [3H]5-HT from human recombinant 5-HT1D receptor expressed in CHO cells; format: cell-based
# T3 sequence (P28221 whole entry): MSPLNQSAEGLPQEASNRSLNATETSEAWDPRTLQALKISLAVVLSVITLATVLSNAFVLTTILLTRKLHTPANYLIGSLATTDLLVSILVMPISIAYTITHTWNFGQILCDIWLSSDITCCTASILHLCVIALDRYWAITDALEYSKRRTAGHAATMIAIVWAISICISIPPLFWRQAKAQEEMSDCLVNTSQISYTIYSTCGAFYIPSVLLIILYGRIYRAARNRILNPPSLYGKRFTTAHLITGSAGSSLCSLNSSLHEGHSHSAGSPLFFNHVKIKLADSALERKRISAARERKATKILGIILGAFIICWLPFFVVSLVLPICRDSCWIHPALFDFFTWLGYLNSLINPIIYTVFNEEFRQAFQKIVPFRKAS
# [4] = target: Sodium-dependent serotonin transporter (Rattus norvegicus, UniProt P31652); test: Inhibition of [3H]5-HT uptake at SERT in rat cortical synaptosomes; format: subcellular, Brain
# Sequence of Sodium-dependent serotonin transporter (P31652 whole entry): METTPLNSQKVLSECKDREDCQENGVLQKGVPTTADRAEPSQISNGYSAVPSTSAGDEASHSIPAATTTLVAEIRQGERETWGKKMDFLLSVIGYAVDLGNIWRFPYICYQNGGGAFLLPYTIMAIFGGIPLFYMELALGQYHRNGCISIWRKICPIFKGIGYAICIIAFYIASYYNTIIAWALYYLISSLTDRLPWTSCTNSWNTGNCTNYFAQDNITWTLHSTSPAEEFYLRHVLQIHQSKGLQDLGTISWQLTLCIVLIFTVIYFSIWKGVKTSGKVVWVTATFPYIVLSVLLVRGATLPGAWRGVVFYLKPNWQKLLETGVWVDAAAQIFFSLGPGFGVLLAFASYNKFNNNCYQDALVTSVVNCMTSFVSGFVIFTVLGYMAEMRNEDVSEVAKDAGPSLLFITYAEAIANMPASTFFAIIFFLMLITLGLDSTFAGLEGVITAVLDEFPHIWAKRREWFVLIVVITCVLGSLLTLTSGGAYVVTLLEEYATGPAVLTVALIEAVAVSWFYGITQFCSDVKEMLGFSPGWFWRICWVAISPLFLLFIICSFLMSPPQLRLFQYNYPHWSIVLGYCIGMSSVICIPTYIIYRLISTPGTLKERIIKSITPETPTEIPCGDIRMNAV
# [5] = target: T3, 5-hydroxytryptamine receptor 1D; test: Inverse agonist activity at human recombinant 5-HT1D receptor expressed in CHO cells by [S35]GTPgammaS binding assay; format: functional, cell-based
# How it was run: (§1)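 [35S]-GTPγS binding in membranes from 10^6 cells (HEK293 for 5-HT1A; CHO for 5-HT1B, 5-HT1D), preincubated 30 min at 30 °C with compound in 20 mM HEPES pH 7.4, 3 mM MgCl2, 100 mM NaCl, 10 μM GDP, 0.2 mM ascorbate. 100 pM [35S]-GTPγS added, 30 min more at 30 °C; nonspecific with 20 μM GTPγS; filtration and scintillation counting.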
# [6] = target: T2, 5-hydroxytryptamine receptor 1B; test: Intrinsic activity at human recombinant 5-HT1B receptor expressed in CHO cells by [S35]GTPgammaS binding assay relative to 5-HT; format: functional, cell-based; how it was run: as §1
# [7] = target: T4, 5-hydroxytryptamine receptor 1A (Homo sapiens) (UniProt P08908); test: Inverse agonist activity at human recombinant 5-HT1A receptor expressed in HEK293 cells by [S35]GTPgammaS binding assay; format: functional, cell-based; how it was run: as §1
# T4 sequence (whole entry): T1 sequence (P08908 whole entry)
# [8] = target: T4, 5-hydroxytryptamine receptor 1A (Homo sapiens); test: Intrinsic activity at human recombinant 5-HT1A receptor expressed in HEK293 cells by [S35]GTPgammaS binding assay relative to 5-HT; format: functional, cell-based; how it was run: as §1
# [9] = target: T3, 5-hydroxytryptamine receptor 1D; test: Intrinsic activity at human recombinant 5-HT1D receptor expressed in CHO cells by [S35]GTPgammaS binding assay relative to 5-HT; format: functional, cell-based; how it was run: as §1
# [10] = target: Voltage-gated inwardly rectifying potassium channel KCNH2 (Homo sapiens, UniProt Q12809); test: Displacement of [3H]dofetilide from human ERG by SPA
# [11] = target: 5-hydroxytryptamine receptor 2A (Homo sapiens, UniProt P28223); test: Binding affinity to human recombinant 5-HT2A receptor by radioligand displacement assay
# Sequence of 5-hydroxytryptamine receptor 2A (P28223 whole entry): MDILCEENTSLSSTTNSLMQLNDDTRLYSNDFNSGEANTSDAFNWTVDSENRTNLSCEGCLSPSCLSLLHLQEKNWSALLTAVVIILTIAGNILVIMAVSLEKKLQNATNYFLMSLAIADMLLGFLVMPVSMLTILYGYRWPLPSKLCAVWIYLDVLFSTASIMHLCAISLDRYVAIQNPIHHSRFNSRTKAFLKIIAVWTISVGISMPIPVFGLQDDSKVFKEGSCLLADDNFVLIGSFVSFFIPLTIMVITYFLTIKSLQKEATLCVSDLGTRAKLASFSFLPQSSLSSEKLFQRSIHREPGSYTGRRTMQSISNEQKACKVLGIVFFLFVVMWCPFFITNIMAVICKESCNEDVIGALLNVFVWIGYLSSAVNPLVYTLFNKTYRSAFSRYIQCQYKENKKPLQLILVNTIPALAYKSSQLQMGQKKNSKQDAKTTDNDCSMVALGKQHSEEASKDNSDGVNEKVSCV
# [12] = target: 5-hydroxytryptamine receptor 2B (Homo sapiens, UniProt P41595); test: Binding affinity to human recombinant 5-HT2B receptor by radioligand displacement assay
# Sequence of 5-hydroxytryptamine receptor 2B (P41595 whole entry): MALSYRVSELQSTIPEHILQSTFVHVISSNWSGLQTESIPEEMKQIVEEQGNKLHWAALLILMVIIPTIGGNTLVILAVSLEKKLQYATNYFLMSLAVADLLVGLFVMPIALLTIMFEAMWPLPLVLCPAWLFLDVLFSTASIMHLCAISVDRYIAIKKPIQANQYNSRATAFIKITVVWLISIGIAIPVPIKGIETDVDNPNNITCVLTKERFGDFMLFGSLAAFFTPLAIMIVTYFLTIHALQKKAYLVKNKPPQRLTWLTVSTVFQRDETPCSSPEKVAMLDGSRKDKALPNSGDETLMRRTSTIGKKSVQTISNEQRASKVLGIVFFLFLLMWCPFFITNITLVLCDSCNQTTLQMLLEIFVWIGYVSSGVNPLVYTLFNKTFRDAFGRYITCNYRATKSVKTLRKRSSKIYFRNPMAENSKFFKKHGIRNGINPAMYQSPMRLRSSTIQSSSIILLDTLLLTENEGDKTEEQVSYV
# [13] = target: T5, 5-hydroxytryptamine receptor 2C (Homo sapiens, UniProt P28335); test: Binding affinity to human recombinant 5-HT2C receptor by radioligand displacement assay
# T5 sequence (P28335 whole entry): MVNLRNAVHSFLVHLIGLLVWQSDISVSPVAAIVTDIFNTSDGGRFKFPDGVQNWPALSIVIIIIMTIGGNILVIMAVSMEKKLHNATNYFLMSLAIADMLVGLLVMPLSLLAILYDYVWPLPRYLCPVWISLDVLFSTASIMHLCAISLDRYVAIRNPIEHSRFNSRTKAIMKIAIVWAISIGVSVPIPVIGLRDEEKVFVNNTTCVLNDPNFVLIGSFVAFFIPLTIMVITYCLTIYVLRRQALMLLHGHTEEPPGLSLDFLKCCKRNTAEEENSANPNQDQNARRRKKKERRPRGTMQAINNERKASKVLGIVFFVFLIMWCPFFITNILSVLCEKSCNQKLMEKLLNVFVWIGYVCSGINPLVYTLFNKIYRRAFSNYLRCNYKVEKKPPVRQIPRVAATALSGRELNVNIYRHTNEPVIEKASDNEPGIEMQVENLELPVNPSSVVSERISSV
# [14] = target: 5-hydroxytryptamine receptor 6 (Homo sapiens, UniProt P50406); test: Binding affinity to human recombinant 5-HT6 receptor by radioligand displacement assay
# Sequence of 5-hydroxytryptamine receptor 6 (P50406 whole entry): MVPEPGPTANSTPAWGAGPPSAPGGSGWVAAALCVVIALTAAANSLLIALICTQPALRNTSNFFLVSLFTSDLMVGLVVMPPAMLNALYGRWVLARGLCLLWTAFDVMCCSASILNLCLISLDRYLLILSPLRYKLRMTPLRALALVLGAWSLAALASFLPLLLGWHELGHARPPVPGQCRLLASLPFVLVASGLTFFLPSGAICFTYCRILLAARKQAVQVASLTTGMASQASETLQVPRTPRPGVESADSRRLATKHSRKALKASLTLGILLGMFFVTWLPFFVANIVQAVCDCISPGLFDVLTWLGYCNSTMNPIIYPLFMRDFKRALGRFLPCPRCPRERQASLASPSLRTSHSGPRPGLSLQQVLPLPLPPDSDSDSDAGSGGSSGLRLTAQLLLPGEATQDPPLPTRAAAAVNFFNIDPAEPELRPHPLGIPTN
# [15] = target: 5-hydroxytryptamine receptor 7 (Homo sapiens, UniProt P34969); test: Binding affinity to human recombinant 5-HT7 receptor by radioligand displacement assay
# Sequence of 5-hydroxytryptamine receptor 7 (P34969 whole entry): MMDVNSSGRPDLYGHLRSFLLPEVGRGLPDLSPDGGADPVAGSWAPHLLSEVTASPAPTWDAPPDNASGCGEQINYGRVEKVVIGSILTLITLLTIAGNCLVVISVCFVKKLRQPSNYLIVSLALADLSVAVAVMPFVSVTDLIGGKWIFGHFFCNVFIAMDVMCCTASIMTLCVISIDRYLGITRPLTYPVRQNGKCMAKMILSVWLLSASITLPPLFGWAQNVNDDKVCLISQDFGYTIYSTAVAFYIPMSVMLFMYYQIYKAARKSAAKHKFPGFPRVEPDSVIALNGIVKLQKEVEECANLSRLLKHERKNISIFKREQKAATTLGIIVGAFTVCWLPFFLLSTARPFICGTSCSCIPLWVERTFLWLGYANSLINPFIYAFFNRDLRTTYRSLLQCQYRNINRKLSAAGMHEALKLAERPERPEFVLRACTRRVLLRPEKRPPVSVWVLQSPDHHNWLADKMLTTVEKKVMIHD
# D(2) dopamine receptor = D(2) dopamine receptor (Homo sapiens, UniProt P14416); test: Binding affinity to human recombinant dopamine D2 receptor by radioligand displacement assay
# Sequence of D(2) dopamine receptor (P14416 whole entry): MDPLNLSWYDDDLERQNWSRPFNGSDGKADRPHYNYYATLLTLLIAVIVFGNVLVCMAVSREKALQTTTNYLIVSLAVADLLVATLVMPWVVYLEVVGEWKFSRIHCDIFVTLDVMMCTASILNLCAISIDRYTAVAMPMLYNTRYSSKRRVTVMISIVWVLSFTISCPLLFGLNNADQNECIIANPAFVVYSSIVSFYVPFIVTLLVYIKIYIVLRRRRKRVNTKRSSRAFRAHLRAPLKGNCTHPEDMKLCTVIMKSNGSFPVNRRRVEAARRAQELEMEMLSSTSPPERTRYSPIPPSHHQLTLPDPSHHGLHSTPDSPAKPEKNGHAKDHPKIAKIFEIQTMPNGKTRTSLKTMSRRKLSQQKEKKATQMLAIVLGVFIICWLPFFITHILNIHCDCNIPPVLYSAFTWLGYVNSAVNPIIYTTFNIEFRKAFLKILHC
# D(3) dopamine receptor = D(3) dopamine receptor (Homo sapiens, UniProt P35462); test: Binding affinity to human recombinant dopamine D3 receptor by radioligand displacement assay
# Sequence of D(3) dopamine receptor (P35462 whole entry): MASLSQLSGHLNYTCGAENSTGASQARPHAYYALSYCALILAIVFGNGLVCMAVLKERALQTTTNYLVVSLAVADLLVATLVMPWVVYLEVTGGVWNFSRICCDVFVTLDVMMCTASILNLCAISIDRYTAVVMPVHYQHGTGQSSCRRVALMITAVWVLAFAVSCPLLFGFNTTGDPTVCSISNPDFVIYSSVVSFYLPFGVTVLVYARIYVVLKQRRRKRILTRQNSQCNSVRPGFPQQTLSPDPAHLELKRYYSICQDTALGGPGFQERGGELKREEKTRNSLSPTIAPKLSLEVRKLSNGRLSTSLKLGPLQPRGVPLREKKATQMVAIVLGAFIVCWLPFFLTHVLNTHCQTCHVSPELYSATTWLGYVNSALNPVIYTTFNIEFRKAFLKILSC
# [16] = target: T2, 5-hydroxytryptamine receptor 1B; test: Inverse agonist activity at human recombinant 5-HT1B receptor expressed in CHO cells by [S35]GTPgammaS binding assay; format: functional, cell-based; how it was run: as §1
Compound,Ki [1] [nM],Ki [2] [nM],Ki [3] [nM],Ki [4] [nM],Activity [7],Activity [16],also measured
Cc1ccc2c(N3CCN(CCc4cccc(NC(=O)c5ccccc5F)c4)CC3)cccc2n1,1,3.16,0.251,631,Active,,Activity [5]: Active; Intrinsic activity [6]: 0
CC(=O)N(C)c1cccc(CCN2CCN(c3cccc4nc(C)ccc34)CC2)c1,2,12.6,0.316,,,,Intrinsic activity [8]: 0.1; Intrinsic activity [6]: 0.2; Intrinsic activity [9]: 0
Cc1ccc2c(N3CCN(CCc4cccc(N5C(=O)CCC5=O)c4)CC3)cccc2n1,3.16,39.8,1.58,20000,,,
Cc1ccc2c(N3CCN(CCc4cccc(NS(C)(=O)=O)c4)CC3)cccc2n1,0.794,0.794,0.126,3160,,,Ki [10]: 501 nM; Ki [11]: 794 nM; Ki [12]: 398 nM; Ki [13]: 3160 nM; Ki [14]: > 2510 nM; Ki [15]: 100 nM; Ki (D(2) dopamine receptor): 398 nM; Ki (D(3) dopamine receptor): 200 nM
CCOC(=O)Nc1cccc(CCN2CCN(c3cccc4nc(C)ccc34)CC2)c1,1.26,1.26,0.126,794,,,
CCCNC(=O)Nc1cccc(CCN2CCN(c3cccc4nc(C)ccc34)CC2)c1,5.01,2,0.158,794,,,
Cc1ccc2c(N3CCN(CCc4ccc5c(c4)NC(=O)CO5)CC3)cccc2n1,,,,,,,Intrinsic activity [8]: 0.2; Intrinsic activity [6]: 0.1
Cc1ccc2c(N3CCN(CCc4cccc(NC(=O)NC(C)(C)C)c4)CC3)cccc2n1,7.94,3.98,0.251,794,,,
Cc1ccc2c(N3CCN(CCc4cccc(NC(=O)C(C)(C)C)c4)CC3)cccc2n1,6.31,2,0.316,1580,Active,Active,Activity [5]: Active
COC(=O)Nc1cccc(CCN2CCN(c3cccc4nc(C)ccc34)CC2)c1,0.398,,0.251,501,,Active,Intrinsic activity [8]: 0; Intrinsic activity [9]: 0; Ki [11]: 200 nM; Ki [12]: 200 nM; Ki [13]: 794 nM; Ki [14]: > 1580 nM; Ki [15]: 25.1 nM; Ki (D(2) dopamine receptor): 200 nM; Ki (D(3) dopamine receptor): 100 nM
CC(=O)Nc1cccc(CCN2CCN(c3cccc4nc(C)ccc34)CC2)c1,1,0.501,0.251,1260,,,Ki [11]: 251 nM; Ki [12]: 158 nM; Ki [13]: 1000 nM; Ki [14]: > 3980 nM; Ki [15]: 63.1 nM; Ki (D(2) dopamine receptor): 398 nM; Ki (D(3) dopamine receptor): 158 nM
Cc1ccc2c(N3CCN(CCc4cccc(-n5cccn5)c4)CC3)cccc2n1,0.501,1.58,0.158,316,,,Ki [11]: 398 nM; Ki [12]: 79.4 nM; Ki [13]: 2000 nM; Ki [14]: > 10000 nM; Ki [15]: 126 nM; Ki (D(2) dopamine receptor): 398 nM; Ki (D(3) dopamine receptor): 50.1 nM
Cc1ccc2c(N3CCN(CCc4cccc(NC(=O)C(C)C)c4)CC3)cccc2n1,2,1.58,0.158,1260,Active,Active,Activity [5]: Active
COc1ccccc1C(=O)Nc1cccc(CCN2CCN(c3cccc4nc(C)ccc34)CC2)c1,2.51,3.98,0.631,794,,,
Cc1ccc2c(N3CCN(CCc4cccc(NC(=O)c5cccc(F)c5)c4)CC3)cccc2n1,0.631,3.16,0.316,631,Active,Active,Activity [5]: Active
Cc1ccc2c(N3CCN(CCc4cccc(NC(=O)c5scnc5C)c4)CC3)cccc2n1,0.398,2,0.251,501,Active,,Activity [5]: Active; Intrinsic activity [6]: 0
Cc1ccc2c(N3CCN(CCc4cccc(N5CCCNC5=O)c4)CC3)cccc2n1,3.16,39.8,0.316,,,,
Cc1ccc2c(N3CCN(CCc4cccc(NC(=O)c5csc(C)n5)c4)CC3)cccc2n1,0.794,3.16,0.398,501,Active,Active,Activity [5]: Active; Ki [10]: 316 nM
Cc1ccc2c(N3CCN(CCc4cccc(NC(=O)c5cnccn5)c4)CC3)cccc2n1,0.501,1.26,0.2,398,,,Ki [11]: 158 nM; Ki [12]: 794 nM; Ki [13]: > 1580 nM; Ki [14]: 794 nM; Ki [15]: 200 nM; Ki (D(2) dopamine receptor): 200 nM; Ki (D(3) dopamine receptor): 79.4 nM
Cc1ccc2c(N3CCN(CCc4cccc(NC(=O)Nc5cccc(F)c5)c4)CC3)cccc2n1,3.98,3.98,0.631,2510,,Active,Intrinsic activity [8]: 0; Intrinsic activity [9]: 0
Cc1ccc2c(N3CCN(CCc4cccc(N)c4)CC3)cccc2n1,15.8,7.94,0.501,,,,

# Continued, in another order:
Ki [1] [nM],Ki [2] [nM],Ki [3] [nM],Ki [4] [nM],Activity [7],Activity [16],Compound,also measured
,,,,Active,,Cc1ccc2c(OCCN3CCC(Cc4cccc(NS(C)(=O)=O)c4)CC3)cccc2n1,Intrinsic activity [6]: 0.3; Intrinsic activity [9]: 0
2,1.26,0.2,1260,,Active,CCC(=O)Nc1cccc(CCN2CCN(c3cccc4nc(C)ccc34)CC2)c1,Intrinsic activity [8]: 0; Activity [5]: Active
1.58,2,0.631,,,,CCCS(=O)(=O)Nc1cccc(CCN2CCN(c3cccc4nc(C)ccc34)CC2)c1,
1.26,5.01,0.398,794,Active,Active,Cc1ccc2c(N3CCN(CCc4cccc(NC(=O)c5ccc(F)cc5)c4)CC3)cccc2n1,Intrinsic activity [9]: 0
2,1.58,0.158,1260,,,COc1cccc(C(=O)Nc2cccc(CCN3CCN(c4cccc5nc(C)ccc45)CC3)c2)c1,
3.16,3.98,0.501,1260,Active,Active,COc1ccc(C(=O)Nc2cccc(CCN3CCN(c4cccc5nc(C)ccc45)CC3)c2)cc1,Activity [5]: Active
2.51,31.6,0.251,,,,Cc1ccc2c(N3CCN(CCc4cccc(N5CCCOC5=O)c4)CC3)cccc2n1,
3.16,1,0.2,2000,,,Cc1ccc2c(N3CCN(CCc4cccc(NC(=O)Nc5ccccc5F)c4)CC3)cccc2n1,
2.51,3.16,0.501,1260,,,Cc1ccc2c(N3CCN(CCc4cccc(NC(=O)Nc5ccc(F)cc5)c4)CC3)cccc2n1,
